# Screens (PubChem BioAssay)
# IMP-1 inh = blocks Pseudomonas aeruginosa IMP-1 metallo-beta-lactamase; inhibition, % at 5.6 µM; purified IMP-1, nitrocefin hydrolysis, epi-absorbance fluorescence; 0.45% of 290,000 active;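 active means inhibition above the mean plus 3 SD of all compounds in the same screening run, cut at about 4.5% in these data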
#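 System: Purified recombinant IMP-1 metallo-beta-lactamase enzyme | Measured by: Fluorescence quenching readout, ex 480/em 530 nm | Replication: Singlicate | Incubation: 15 min preincubation plus 25 min reaction at 25 °C | Evaluation: Percent inhibition from optical density relative to buffer-blank wells | Benchmarks: DMSO with and without IMP-1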
# MEKK2 mut-MEK5 = signal of MEK5 binding to mutant human MEKK2 PB1 domain; 0.35% of 290,000 active; AID 1530; bead flow cytometry, Alexa488-MEK5 binding to MEKK2 mutant; percent response, % at 10 µM; in the data active means percent response above about 24%, passing the limit was not always enough
# MEKK2wt PB1 HTS = raises or lowers MEK5 binding to wildtype human MEKK2 PB1 domain. AID 1531. 1.1% of 290,000 active. Q9Y2U5. binding response (% of control), % at 10 µM. bead flow cytometry, Alexa488-MEK5 binding to MEKK2 WT; actives lie on both sides; in the data active means binding response below about 67% or above about 130%
# MEKK3 PB1 HTS = modulators (inhibitors or enhancers) of MEK5 binding to human MEKK3 PB1 domain | Q99759 | bead-based flow cytometry, Alexa488-MEK5 binding to MEKK3; actives lie on both sides; 0 = blocked by unlabeled MEK5, 100 = vehicle | binding response (% of control), % at 10 µM | 1.4% of 290,000 active;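 active means binding response more than 3 SD above or below the average of its plate-row segment, actives on both sides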;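 further: Alexa488 bead fluorescence after subtracting the streptavidin-only scavenger bead signal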
# Target sequence (Q99759 whole entry, looked up, the tested form may be a part): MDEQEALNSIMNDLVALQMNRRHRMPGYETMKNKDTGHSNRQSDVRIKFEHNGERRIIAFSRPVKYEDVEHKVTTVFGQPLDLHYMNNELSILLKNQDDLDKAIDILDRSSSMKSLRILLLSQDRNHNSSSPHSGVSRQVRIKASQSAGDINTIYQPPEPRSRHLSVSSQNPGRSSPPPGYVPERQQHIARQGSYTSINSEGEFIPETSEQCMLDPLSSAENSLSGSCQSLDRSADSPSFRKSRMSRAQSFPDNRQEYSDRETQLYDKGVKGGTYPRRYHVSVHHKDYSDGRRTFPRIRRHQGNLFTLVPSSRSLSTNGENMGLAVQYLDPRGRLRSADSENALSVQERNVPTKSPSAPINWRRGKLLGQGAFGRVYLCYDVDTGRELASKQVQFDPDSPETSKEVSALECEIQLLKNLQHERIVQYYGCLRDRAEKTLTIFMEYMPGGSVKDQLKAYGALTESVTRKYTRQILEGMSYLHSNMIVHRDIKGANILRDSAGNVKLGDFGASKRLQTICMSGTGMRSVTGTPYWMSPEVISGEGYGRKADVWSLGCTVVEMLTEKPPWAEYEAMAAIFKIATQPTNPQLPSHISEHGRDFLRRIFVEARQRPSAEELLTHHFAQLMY
# VIM-2 inhibitor = inhibitors of Pseudomonas aeruginosa VIM-2 metallo-beta-lactamase | purified VIM-2, nitrocefin hydrolysis, epi-absorbance fluorescence | inhibition, % at 5.6 µM | 0.89% of 290,000 active;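 active means inhibition above the mean of all tested compounds plus 3 SD, cutoff set per screening run, cut at about 7.5% in these data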;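 further: red hydrolysis product quenches plate fluorescence so inhibitors raise well fluorescence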
# MEKK2wt confirm = raises or lowers MEK5 binding to wildtype human MEKK2, retest | shares compounds with MEKK3 PB1 HTS | bead flow cytometry, Alexa488-MEK5 binding to MEKK2 WT; actives lie on both sides | binding response (% of control), % at 10 µM | 2.4% of 5,900 active; in the data active means binding response below about 16% or above about 210%; inactive means in between
# MEKK2mut confirm = signal of MEK5 binding to mutant human MEKK2, retest; bead flow cytometry, Alexa488-MEK5 binding to MEKK2 mutant; percent response, % at 10 µM; 2% of 5,900 active; shares compounds with MEKK3 PB1 HTS; in the data active means percent response mostly above about 71%, no sharp cut-off; inactive means mostly below about 38%;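 further: higher means compound restores mutant binding toward wildtype level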
# MEKK3 confirm = MEKK3-MEK5 PB1 inhibition, single concentration confirmation; 1.8% of 5,900 active; AID 1894; binding response (% of control), % at 10 µM; bead flow cytometry, Alexa488-MEK5 binding to MEKK3; hits give low values; shares compounds with MEKK3 PB1 HTS;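 active means binding response below 72% of control, or above a set upper limit, though filed actives all read lower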
# A number is an active result; – = inactive; · = no result given; [ ] = remark or other dose. The list is not random: actives were taken first. Their share in the collection is about 3.4%.
SMILES,IMP-1 inh,MEKK2 mut-MEK5,MEKK2wt PB1 HTS,MEKK3 PB1 HTS,VIM-2 inhibitor,MEKK2wt confirm,MEKK2mut confirm,MEKK3 confirm
CNCC(=O)Nc1c(C)n[nH]c1C,–,–,–,148,–,–,–,–
CCOC(=O)NC1(C(F)(F)F)NC(=O)N(C2CCCCC2)C1=O (configuration not stated),–,–,-4.0[inhibitor],–,–,–,–,–
CCCCC1(Cc2ccc(OC)c([N+](=O)[O-])c2)C(=O)N(c2ccccc2)N(c2ccccc2)C1=O,–,–,–,–,–,·,·,·
Cc1ncc(CO)c2c1Oc1nc(-c3ccccc3F)nc(SCC(=O)N(C)c3ccccc3)c1C2,–,–,–,–,–,·,·,·
Cc1cc(C)cc(N(CC(=O)Nc2ccccc2-c2ccccc2)S(=O)(=O)c2ccccc2)c1,–,–,–,134.0,–,–,–,–
Cc1onc(-c2ccccc2)c1C(=O)NC(=S)NNC(=O)c1ccncc1,–,–,–,131.0,–,–,–,–
CC12CCC(c3c1nc1ccccc1[n+]3[O-])C2(C)C (configuration not stated),–,–,–,–,–,·,·,·
CCc1ccc2nc(N(CCCN(C)C)C(=O)c3ccc(S(=O)(=O)N4CCCc5ccccc54)cc3)sc2c1,–,32,188,–,–,–,–,–
COc1ccc(OC)c(-c2oc3ccccc3c(=O)c2O)c1,–,–,–,–,–,·,·,·
O=C1OCC(c2ccc(Cl)s2)=C1c1ccccc1[N+](=O)[O-],–,–,–,–,–,·,·,·
O=C(NCCCn1ccnc1)c1ccc(N2CCCCCC2)c([N+](=O)[O-])c1,–,–,–,–,–,·,·,·
O=C(Cn1cnc2ccccc2c1=O)N1CCc2ccccc2C1,–,–,–,–,–,·,·,·
COc1ccc(CN2CCN(Cc3ccc(C)cc3)C(CCO)C2)cc1OC (configuration not stated),–,–,–,–,–,·,·,·
COc1ccc2c(c1)c(CC(=O)Nc1ccc(C(C)=O)cc1)c(C)n2C(=O)c1ccc(Cl)cc1,–,–,–,47[inhibitor],–,–,–,–
Cc1nc(-c2ccccn2)nc(SCC(=O)N2CCOCC2)c1Cl,–,–,–,129.0,–,–,–,–
C(=C\c1nccc2c1[nH]c1ccccc12)/c1ccccc1,–,–,–,–,–,·,·,·
COc1ccc(NC(=O)c2cccc(S(=O)(=O)N3CCOCC3)c2)cn1,–,–,–,–,–,·,·,·
Cc1onc(-c2ccccc2)c1C(=O)NC(=S)NNC(=O)c1cccnc1,–,–,–,–,–,·,·,·
COc1ccc(C(=O)[C@H]2[C@H]3C(=O)N(c4ccc(OC(C)=O)cc4)C(=O)[C@H]3C3C=CC=NN32)cc1 (some centres not stated),–,–,–,–,–,·,·,·
CCc1nnc(NC(=O)CSc2ccc(-c3nc4ccc(C)cc4[nH]3)cn2)s1,–,–,–,–,–,·,·,·
CN1/C(=C\C(=O)COC(=O)c2ccc(O)c(O)c2)C(C)(C)c2ccccc21,–,–,–,–,–,·,·,·
CSc1nc(C)c(Oc2ccccc2)c(=O)n1C,–,–,-1.0[inhibitor],-1.0[inhibitor],–,–,–,–
COc1ccc(C2=NN(CC(=O)NCc3ccco3)C(=O)CC2)cc1,–,–,–,130,–,–,–,–
CCN(CC)CCN1C(=O)/C(=C\c2ccc(Cl)c([N+](=O)[O-])c2)SC1=Nc1ccc(OC)cc1,–,36,197,–,8.0,–,–,–
CCCOP(=O)(c1ccc(N(C)C)cc1)C(Nc1ccccc1)c1ccc(N(C)C)cc1 (configuration not stated),–,–,–,–,–,·,·,·
SMILES,IMP-1 inh,MEKK2 mut-MEK5,MEKK2wt PB1 HTS,MEKK3 PB1 HTS,VIM-2 inhibitor,MEKK2wt confirm,MEKK2mut confirm,MEKK3 confirm
Cc1cc2ncn(CCC(=O)NC(C)(C)C)c2cc1C,–,–,4.0[inhibitor],3.0[inhibitor],–,–,–,–
CCN1CCc2nc(NC(=O)CC(c3ccccc3)c3ccccc3)sc2C1,–,44.0,183.0,–,–,–,–,–
O=C(OCc1cc2ccccc2[nH]c1=O)C1CCCCC1,–,–,–,–,–,·,·,·
Cc1ccc2c(c1)N(CC(=O)NC1CCC(C)CC1)C(=O)CO2 (configuration not stated),–,–,–,–,–,·,·,·
COC(=O)C(C)N(C#N)c1nc(NC(C)C)nc(SC)n1 (configuration not stated),–,–,–,–,–,·,·,·
CCN(c1ccccc1)S(=O)(=O)c1cc(C(=O)Nc2ccccc2Cl)ccc1F,–,–,–,66[inhibitor],–,–,–,–
Cc1ccc(C)c(-c2ccc(=O)n(Cc3ccc(F)cc3Cl)n2)c1,–,34.0,–,128.0,–,–,–,–
CN(C(=O)CSc1nnc(-c2ccncc2)n1-c1ccccc1)C1CCS(=O)(=O)C1 (configuration not stated),–,–,–,–,–,·,·,·
CC(C)/C=C/C(=O)N1CCC(N2CCC(C(=O)N3CCOCC3)CC2)CC1,–,–,–,–,–,·,·,·
COc1ccccc1C(c1nnnn1Cc1ccco1)N1CCN(c2cccc(C)c2C)CC1 (configuration not stated),–,–,–,49[inhibitor],–,–,–,–
Cc1cc(=S)nc(-c2ccccn2)[nH]1,–,–,59[inhibitor],57[inhibitor],11,–,–,–
CCCCn1c(=O)c(-c2ccccc2)c(O)c2ccccc21,–,–,–,131.0,–,–,–,–
CCc1ccc(N=CC23c4ccccc4C(c4ccccc42)C2C(=O)N(c4ccc(OC)cc4)C(=O)C23)cc1 (configuration not stated),–,–,–,81.0[inhibitor],–,–,–,–
COc1ccccc1NC(=S)NC(NC(=O)c1ccco1)C(Cl)(Cl)Cl (configuration not stated),–,–,–,129,–,–,–,–
COc1ccc(NC(=O)C2CCC(CNS(=O)(=O)c3cccs3)CC2)cc1 (configuration not stated),–,–,7.0[inhibitor],5.0[inhibitor],–,–,–,–
COCCOC(=O)c1c(C)oc2ccc(NS(=O)(=O)c3ccc(C)cc3)cc12,–,–,–,135,–,–,–,–
Nc1c(Cl)ncnc1N/N=C/c1ccc(O)cc1,–,–,53[inhibitor],51[inhibitor],–,–,–,–
CN(C)CCCN(C(=O)COc1ccc(Cl)cc1)c1nc2cc3c(cc2s1)OCO3,–,35.0,179.0,–,–,–,–,–
O=C(O)/C=C/c1ccc(S(=O)(=O)Nc2ccc(OCc3ccccc3)cc2)cc1,–,–,–,73[inhibitor],–,–,–,–
COc1ccc(N=C2S/C(=C\c3ccc(Cl)c([N+](=O)[O-])c3)C(=O)N2CCN(C)C)cc1,–,69,182,–,–,–,–,–
O=CNCC(=O)NC1CCCCCC1,–,–,–,79.0[inhibitor],–,–,–,–
